From ChEMBL document CHEMBL4431397, “T-3364366 Targets the Desaturase Domain of Delta-5 Desaturase with Nanomolar Potency and a Multihour Residence Time” (ACS Med Chem Lett, 2016)
Values belong to the compound of their own block, whether it stands above or below them. Active and inactive are the calls of the source. The calls are words filed in the database; no cut-off is given here.

Legend:
[1] = molecular target: Acyl-CoA (8-3)-desaturase (Rattus norvegicus) (UniProt Q920R3); experiment: Displacement of [3H]T-3364366 from D5D in Sprague-Dawley rat liver microsomes at high concentrations after 150 mins by liquid scintillation counting
Acyl-CoA (8-3)-desaturase (Rattus norvegicus), sequence (Q920R3 whole entry, looked up): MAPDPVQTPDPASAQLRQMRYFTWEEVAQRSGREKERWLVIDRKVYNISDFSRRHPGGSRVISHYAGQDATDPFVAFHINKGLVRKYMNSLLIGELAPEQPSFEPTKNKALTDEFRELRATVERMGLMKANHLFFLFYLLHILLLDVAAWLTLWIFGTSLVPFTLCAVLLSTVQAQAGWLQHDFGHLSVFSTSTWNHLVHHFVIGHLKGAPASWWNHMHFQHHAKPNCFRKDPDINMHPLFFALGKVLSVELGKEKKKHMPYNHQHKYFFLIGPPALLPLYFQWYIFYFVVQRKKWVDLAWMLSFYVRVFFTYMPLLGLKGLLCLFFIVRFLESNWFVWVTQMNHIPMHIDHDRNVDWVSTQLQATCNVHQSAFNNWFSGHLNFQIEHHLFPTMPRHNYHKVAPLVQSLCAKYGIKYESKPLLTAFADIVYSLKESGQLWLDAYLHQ
Method in brief: (§1)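 Filter binding with [³H]T-3364366 as probe on rat liver microsomes, incubated 150 min. Specific binding is total minus nonspecific. In displacement runs, DMSO serves as 100% and 10 μM nonlabeled T-3364366 as 0%. Mean ± SEM, n = 3; apparent Kd reported with 95% CI.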

Acyl-CoA desaturase 1 = molecular target: T1, Acyl-CoA desaturase 1 (Rattus norvegicus, UniProt P07308); experiment: Inhibition of SCD in Sprague-Dawley rat liver microsomes using [14C]stearoyl-CoA as substrate preincubated for 5 mins measured after 30 mins
T1 sequence (P07308 whole entry): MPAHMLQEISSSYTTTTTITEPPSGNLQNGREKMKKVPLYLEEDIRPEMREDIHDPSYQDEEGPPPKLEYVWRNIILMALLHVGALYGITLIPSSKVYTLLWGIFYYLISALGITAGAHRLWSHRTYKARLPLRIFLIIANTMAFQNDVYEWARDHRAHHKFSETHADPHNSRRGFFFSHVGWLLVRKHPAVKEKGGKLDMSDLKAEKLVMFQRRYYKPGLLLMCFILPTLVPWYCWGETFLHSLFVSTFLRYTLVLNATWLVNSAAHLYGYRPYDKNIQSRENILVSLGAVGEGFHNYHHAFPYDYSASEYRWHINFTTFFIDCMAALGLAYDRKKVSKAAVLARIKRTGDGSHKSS

[2] = MRT in mouse at 0.10 mg/kg, iv administered in cassette mode; assay type: ADME, organism-based; conditions: in vivo, 0.1 mg/kg
Method in brief: (§2)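 Mouse cassette dosing, n = 3 per group. Given iv at 0.10 mg/kg or orally. Plasma AUC taken over 0–8 h. Total clearance, Vdss and MRT derived from the iv arm. Bioavailability F computed as a percentage.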

[3] = molecular target: Acyl-CoA (8-3)-desaturase (Rattus norvegicus) (UniProt Q920R3); experiment: Reversible binding affinity to D5D in Sprague-Dawley rat liver microsomes assessed as dissociation half life at 6 nM preincubated for 150 mins followed by 2 fold dilution by 10 uM of T-3364366 by liquid scintillation counting
Method in brief: (§3)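 Binary complex formed by preincubating [³H]T-3364366 (6.0 nM) with microsomal D5D for 150 min. Mixture then diluted 2-fold with excess nonlabeled T-3364366 (10 μM) to block rebinding. Residual specific binding followed over time to 21 h. Dissociation half-life fitted with 95% CI, without correcting for time-dependent loss of binding.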

[4] = molecular target: T2, Acyl-CoA (8-3)-desaturase (Rattus norvegicus, UniProt Q920R3); experiment: Inhibition of D5D in rat RLN10 cells using [14C]DGLA as substrate preincubated for 30 mins followed by substrate addition measured after 3 hrs; assay type: cell-based
T2 sequence (Q920R3 whole entry): as the sequence (Q920R3 whole entry, looked up) above

[5] = molecular target: T2, Acyl-CoA (8-3)-desaturase; experiment: Inhibition of D5D in Sprague-Dawley rat liver microsomes using [14C]DGLA as substrate preincubated for 5 mins measured after 120 mins
[6] = AUC(0 to 8 hrs) in mouse at 1 mg/kg, po administered in cassette mode; assay type: ADME, organism-based; parameters: dose 1 mg/kg, route oral; conditions: in vivo; method in brief: as §2
[7] = molecular target: T2, Acyl-CoA (8-3)-desaturase; experiment: Binding affinity to D5D in Sprague-Dawley rat liver microsomes after 150 mins by liquid scintillation counting; conditions: read-out: Kd(app); method in brief: as §1
[8] = AUC(0 to 8 hrs) in mouse at 0.10 mg/kg, iv administered in cassette mode; assay type: ADME, organism-based; parameters: dose 0.1 mg/kg, route intravenous; conditions: in vivo, 0.1 mg/kg; method in brief: as §2
[9] = molecular target: T3, Acyl-CoA (8-3)-desaturase (Homo sapiens, UniProt O60427); experiment: Inhibition of D5D in human HepG2 cells using [14C]DGLA as substrate preincubated for 30 mins followed by substrate addition measured after 3 hrs; assay type: cell-based
Target sequence in this assay (O60427 whole entry): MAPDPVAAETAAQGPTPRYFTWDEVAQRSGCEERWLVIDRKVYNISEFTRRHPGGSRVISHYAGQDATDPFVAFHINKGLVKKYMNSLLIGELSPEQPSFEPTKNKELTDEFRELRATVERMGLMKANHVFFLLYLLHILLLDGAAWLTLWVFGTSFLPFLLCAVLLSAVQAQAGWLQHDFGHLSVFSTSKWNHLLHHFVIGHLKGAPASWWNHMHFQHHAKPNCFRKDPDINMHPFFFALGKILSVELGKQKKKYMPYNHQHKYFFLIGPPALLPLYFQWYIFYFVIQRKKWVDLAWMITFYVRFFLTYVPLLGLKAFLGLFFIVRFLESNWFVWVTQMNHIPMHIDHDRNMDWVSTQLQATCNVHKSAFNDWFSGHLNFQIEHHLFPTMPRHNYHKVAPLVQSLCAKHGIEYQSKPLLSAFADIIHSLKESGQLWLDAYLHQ

[10] = Volume of distribution in steady state in mouse at 0.10 mg/kg, iv administered in cassette mode; assay type: ADME, organism-based; conditions: in vivo, 0.1 mg/kg, read-out: Vdss; method in brief: as §2
[11] = MRT in mouse at 1 mg/kg, po administered in cassette mode; assay type: ADME, organism-based; conditions: in vivo
[12] = molecular target: Acyl-CoA (8-3)-desaturase (Rattus norvegicus) (UniProt Q920R3); experiment: Binding affinity to D5D in Sprague-Dawley rat liver microsomes at 1.2 to 20 nM measured up to 2.5 hrs by liquid scintillation counting; conditions: TDE = time-dependent effect
Method in brief: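 Time course: various [³H]T-3364366 concentrations incubated with microsomal D5D. Specific binding determined at several time points up to 2.5 h.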

Homo sapiens = organism: Homo sapiens; experiment: Binding affinity to recombinant D6Db5 (1 to 100 residues)/D5Ddes (100 to 444 residues) domain swapped mutant (unknown origin) expressed in baculovirus at 5 to 25 nM after 150 mins by liquid scintillation counting
[13] = molecular target: Acyl-CoA (8-3)-desaturase (Rattus norvegicus) (UniProt Q920R3); experiment: Reversible binding affinity to D5D in Sprague-Dawley rat liver microsomes assessed as compound bound to protein at 6 nM preincubated for 150 mins followed by 2 fold dilution by 10 uM of T-3364366 measured after 21 hrs by liquid scintillation counting relative to control; method in brief: as §3
[14] = Total clearance in mouse at 0.10 mg/kg, iv administered in cassette mode; assay type: ADME, organism-based; conditions: in vivo, 0.1 mg/kg; method in brief: as §2
[15] = molecular target: T3, Acyl-CoA (8-3)-desaturase; experiment: Inhibition of D5D in human HepG2 cells using [14C]DGLA as substrate assessed as suppression of [14C]AA production at 10 uM preincubated for 3 hrs followed by compound washout and addition of substrate measured after 4 hrs by liquid scintillation counting; assay type: cell-based
Method in brief: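 HepG2 cells treated with compound for 3 h, then washed three times. Cells pulsed with [¹⁴C]DGLA and incubated a further 4 h. [¹⁴C]AA production normalized: DMSO as 100%, 10 μM T-3364366 without washout as 0%. Mean ± SEM, n = 4.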
Target sequence in this assay (O60427 whole entry, looked up): as the sequence (O60427 whole entry) above

[16] = molecular target: T3, Acyl-CoA (8-3)-desaturase; experiment: Binding affinity to recombinant wild type D5D (unknown origin) expressed in baculovirus at 5 to 25 nM after 150 mins by liquid scintillation counting
Target sequence in this assay (O60427 whole entry, looked up): as the sequence (O60427 whole entry) above

[17] = Oral bioavailability in mouse at 1 mg/kg administered in cassette mode; assay type: ADME, organism-based; conditions: in vivo; method in brief: as §2
[18] = molecular target: Acyl-CoA (8-3)-desaturase (Rattus norvegicus) (UniProt Q920R3); experiment: Reversible binding affinity to D5D in Sprague-Dawley rat liver microsomes after 150 mins in presence of trichloroacetate by liquid scintillation counting
Acyl-CoA 6-desaturase = Acyl-CoA 6-desaturase (Rattus norvegicus, UniProt Q9Z122); experiment: Inhibition of D6D in Sprague-Dawley rat liver microsomes using [14C]LA as substrate preincubated for 5 mins measured after 30 mins
Acyl-CoA 6-desaturase, sequence (Q9Z122 whole entry): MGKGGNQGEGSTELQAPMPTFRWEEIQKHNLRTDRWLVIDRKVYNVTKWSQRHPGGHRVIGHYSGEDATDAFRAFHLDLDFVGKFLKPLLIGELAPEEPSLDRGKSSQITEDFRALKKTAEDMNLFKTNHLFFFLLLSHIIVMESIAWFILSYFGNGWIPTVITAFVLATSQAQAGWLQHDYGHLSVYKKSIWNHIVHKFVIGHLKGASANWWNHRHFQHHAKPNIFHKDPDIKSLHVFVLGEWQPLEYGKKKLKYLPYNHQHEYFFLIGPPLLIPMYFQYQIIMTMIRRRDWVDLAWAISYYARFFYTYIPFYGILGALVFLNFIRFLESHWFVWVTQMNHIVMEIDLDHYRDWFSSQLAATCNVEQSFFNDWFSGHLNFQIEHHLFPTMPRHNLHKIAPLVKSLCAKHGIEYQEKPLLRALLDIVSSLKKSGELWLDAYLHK

[19] = molecular target: Acyl-CoA (8-3)-desaturase (Rattus norvegicus) (UniProt Q920R3); experiment: Displacement of [3H]T-3364366 from D5D in Sprague-Dawley rat liver microsomes after 150 mins by liquid scintillation counting; method in brief: as §1
[20] = molecular target: T3, Acyl-CoA (8-3)-desaturase; experiment: Ratio of inhibition of D5D in human HepG2 cells preincubated for 30 mins followed by [14C]DGLA substrate addition measured after 3 hrs to inhibition of D5D in human HepG2 cells assessed as inhibition of [14C]AA production preincubated for 3 hrs followed by compound washout and addition of [14C]DGLA substrate measured after 4 hrs; assay type: cell-based
Target sequence in this assay (O60427 whole entry, looked up): as the sequence (O60427 whole entry) above

inhibition [1]: Active
SMILES: N#CC(CCCN1CCN(/N=C/c2cccnc2)CC1)(c1ccccc1)c1ccccc1

SMILES: CC(=O)NCCSc1nc2cscc2c(=O)n1-c1ccc(OCC(F)(F)F)cc1
IC50 (Acyl-CoA desaturase 1): > 10000 nM
MRT [2]: 0.65 h
T1/2 [3]: 2 h
IC50 [4]: 2.1 nM
IC50 [5]: 19 nM
AUC(0-t) at 6 h [6]: 260 ng·h/mL
Kd [7]: 2.7 nM
AUC(0-t) at 6 h [8]: 65 ng·h/mL
IC50 [9]: 1.9 nM
Vd [10]: 1.1 L/kg
MRT [11]: 1.8 h
Activity [12]: Tde
Activity (Homo sapiens): Active
Activity [13]: < 10%
clearance [14]: 25 mL/min/kg
inhibition [15]: Active
Activity [16]: Active
bioavailability [17]: 41%
Activity [18]: Active
IC50 (Acyl-CoA 6-desaturase): 6200 nM

inhibition [19]: Active
SMILES: Cc1ccc2c(c1)Nc1cc(C)ccc1CC2

inhibition [19]: Active
SMILES: Cc1cn([C@H]2C[C@@H](O)[C@@H](COC(c3ccccc3)(c3ccccc3)c3ccccc3)O2)c(=O)[nH]c1=O

inhibition [19]: Active
SMILES: COc1ccc(OC)c(NC(=O)Nc2cccc(F)c2)c1

IC50 (Acyl-CoA desaturase 1): > 10000 nM
inhibition [19]: Active
IC50 [4]: 26 nM
IC50 [5]: 160 nM
IC50 [9]: 29 nM
Ratio [20]: 1000
IC50 (Acyl-CoA 6-desaturase): > 10000 nM
SMILES: Nc1ccccc1C(=O)Nc1cccc(Cl)c1
